How the values were obtained:
Tetranychus cinnabarinus [1] = assay: Acaricidal activity against Tetranychus cinnabarinus (carmine spider mite) eggs at 600 mg/kg by leaf dip method; format: functional, Egg
Helicoverpa armigera [2] = assay: Stomach toxicity against third-instars Helicoverpa armigera assessed as larvicidal activity at 55 mg/kg at 25 +/- 1 degC after 3 days; format: functional
How it was run: (§1)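 Diet-incorporation assay on third-instar larvae. Samples dissolved in acetone to the desired final concentrations; 3 mL of test solution mixed evenly into about 27 g of prepared feed, then dispensed into 24-well plates. Run in triplicate at 25 ± 1 °C. Dead/alive scoring 3 days after treatment; mortality corrected by Abbott's formula on a 0–100 scale.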

Aphis craccivora [3] = assay: Larvicidal activity against Aphis craccivora (cowpea aphid) at 600 mg/kg by leaf dip method; format: functional
Tetranychus cinnabarinus [4] = assay: Acaricidal activity against Tetranychus cinnabarinus (carmine spider mite) larvae at 600 mg/kg by leaf dip method; format: functional
Helicoverpa armigera [5] = assay: Stomach toxicity against third-instars Helicoverpa armigera assessed as larvicidal activity at 110 mg/kg at 25 +/- 1 degC after 3 days; format: functional; how it was run: as §1
Tetranychus cinnabarinus [6] = assay: Acaricidal activity against Tetranychus cinnabarinus (carmine spider mite) eggs at 200 mg/kg by leaf dip method; format: functional, Egg
Aphis craccivora [7] = assay: Larvicidal activity against Aphis craccivora (cowpea aphid) at 200 mg/kg by leaf dip method; format: functional
Tetranychus cinnabarinus [8] = assay: Acaricidal activity against Tetranychus cinnabarinus (carmine spider mite) larvae at 200 mg/kg by leaf dip method; format: functional
Tetranychus cinnabarinus [9] = assay: Acaricidal activity against Tetranychus cinnabarinus (carmine spider mite) adults at 200 mg/kg by leaf dip method; format: functional
Tetranychus cinnabarinus [10] = assay: Acaricidal activity against Tetranychus cinnabarinus (carmine spider mite) adults at 600 mg/kg by leaf dip method; format: functional
Helicoverpa armigera [11] = assay: Stomach toxicity against third-instars Helicoverpa armigera assessed as larvicidal activity at 22 mg/kg at 25 +/- 1 degC after 3 days; format: functional; how it was run: as §1
Helicoverpa armigera [12] = assay: Stomach toxicity against third-instars Helicoverpa armigera assessed as larvicidal activity at 11 mg/kg at 25 +/- 1 degC after 3 days; format: functional; how it was run: as §1
Culex pipiens pallens [13] = assay: Larvicidal activity against Culex pipiens pallens (mosquito) at 5 mg/kg; format: functional
Culex pipiens pallens [14] = assay: Larvicidal activity against Culex pipiens pallens (mosquito) at 2 mg/kg; format: functional
Plutella xylostella [15] = assay: Stomach toxicity against Plutella xylostella (diamondback moth) assessed as larvicidal activity at 200 mg/kg by leaf dip method; format: functional
Helicoverpa armigera [16] = assay: Stomach toxicity against third-instars Helicoverpa armigera assessed as larvicidal activity at 5.5 mg/kg at 25 +/- 1 degC after 3 days; format: functional; how it was run: as §1
Plutella xylostella [17] = assay: Stomach toxicity against Plutella xylostella (diamondback moth) assessed as larvicidal activity at 600 mg/kg by leaf dip method; format: functional
Culex pipiens pallens [18] = assay: Larvicidal activity against Culex pipiens pallens (mosquito) at 1 mg/kg; format: functional
Culex pipiens pallens [19] = assay: Larvicidal activity against Culex pipiens pallens (mosquito) at 0.5 mg/kg; format: functional

Compound | Activity (Tetranychus cinnabarinus [1]) [%] | Activity (Helicoverpa armigera [2]) [%] | Activity (Aphis craccivora [3]) [%] | Activity (Tetranychus cinnabarinus [4]) [%] | Activity (Helicoverpa armigera [5]) [%] | Activity (Tetranychus cinnabarinus [6]) [%] | Activity (Aphis craccivora [7]) [%] | Activity (Tetranychus cinnabarinus [8]) [%] | Activity (Tetranychus cinnabarinus [9]) [%] | Activity (Tetranychus cinnabarinus [10]) [%] | Activity (Helicoverpa armigera [11]) [%] | Activity (Helicoverpa armigera [12]) [%] | Activity (Culex pipiens pallens [13]) [%] | Activity (Culex pipiens pallens [14]) [%] | Activity (Plutella xylostella [15]) [%] | Activity (Helicoverpa armigera [16]) [%] | Activity (Plutella xylostella [17]) [%] | Activity (Culex pipiens pallens [18]) [%] | Activity (Culex pipiens pallens [19]) [%]
CCCCCOc1ccc(C(CO)NC(=O)c2cc(CC)nn2C)cc1 (stereo not drawn) | 20 | 100 | 100 | 20 | 100 | 0 | 85 | 0 | 0 | 45 | 60 | 20 | 20 | 0 | 30 | 0 | 45 |  | 
CCc1nn(C)c(C(=O)NC(CO)c2ccc(Cl)cc2)c1Cl (stereo not drawn) | 10 | 100 | 100 | 25 | 100 | 0 | 95 | 0 |  | 0 | 40 | 0 | 30 | 0 | 0 |  | 30 |  | 
CCc1cc(C(=O)NC(CO)c2ccc(C(C)(C)C)cc2)n(C)n1 (stereo not drawn) | 50 | 100 | 70 | 0 | 100 | 40 | 50 |  |  | 0 | 60 | 10 | 10 | 0 | 60 | 0 | 70 |  | 
CCCCCOc1ccc(C2COC(c3cc(CC)nn3C)=N2)cc1 (stereo not drawn) | 50 | 100 | 75 | 30 | 100 | 40 | 20 | 0 | 0 | 20 | 30 | 0 | 30 | 0 | 0 |  | 30 |  | 
CCCCCOc1ccc(C(CCl)NC(=O)c2cc(CC)nn2C)cc1 (stereo not drawn) | 70 | 100 | 100 | 70 | 100 | 50 | 80 | 40 |  | 0 | 40 | 0 | 100 | 60 | 0 |  | 15 | 0 | 
CCc1cc(C2=NC(c3ccc(Oc4ccccc4)cc3)CO2)n(C)n1 (stereo not drawn) | 90 | 100 | 50 | 70 | 100 | 50 | 20 | 50 | 10 | 40 | 40 | 0 | 30 | 0 | 45 |  | 70 |  | 
CCc1nn(C)c(C(=O)NC(CCl)c2ccc(C(C)(C)C)cc2)c1Cl (stereo not drawn) | 34 | 100 | 100 | 30 | 100 | 30 | 100 | 0 |  | 0 | 100 | 20 | 100 | 100 | 30 | 0 | 90 | 40 | 0
CCc1nn(C)c(C2=NC(c3ccc(Cl)cc3)CO2)c1Cl (stereo not drawn) | 40 | 100 | 60 | 20 | 100 | 0 | 35 | 0 | 0 | 10 | 100 | 90 | 100 | 50 |  | 60 | 0 | 0 | 
CCc1cc(C(=O)NC(CO)c2ccc(Cl)cc2)n(C)n1 (stereo not drawn) | 0 | 100 | 98 | 25 | 100 |  | 75 | 0 | 0 | 25 | 50 | 0 | 20 | 0 | 60 |  | 100 |  | 
CCCCCOc1ccc(C(CO)NC(=O)c2c(Cl)c(CC)nn2C)cc1 (stereo not drawn) | 30 | 100 | 100 | 20 | 100 | 20 | 95 | 0 | 0 | 15 | 30 | 0 | 20 | 0 | 30 |  | 90 |  | 
CCCCCOc1ccc(C(CCl)NC(=O)c2c(Cl)c(CC)nn2C)cc1 (stereo not drawn) | 40 | 100 | 100 | 30 | 100 | 0 | 45 | 0 |  | 0 | 100 | 60 | 100 | 70 | 45 | 10 | 90 | 0 | 
CCc1cc(C2=NC(c3ccc(Cl)cc3)CO2)n(C)n1 (stereo not drawn) | 100 | 100 | 100 | 40 | 100 | 80 | 90 | 20 | 0 | 20 | 70 | 40 | 10 | 0 | 15 | 0 | 60 |  | 
CCc1nn(C)c(C(=O)NC(CO)c2ccc(C(C)(C)C)cc2)c1Cl (stereo not drawn) | 40 | 100 | 100 | 25 | 100 | 0 | 80 |  | 0 | 10 | 40 | 0 | 20 | 0 | 40 |  | 80 |  | 
CCc1cc(C(=O)NC(CCl)c2ccc(Cl)cc2)n(C)n1 (stereo not drawn) | 30 | 100 | 30 | 20 | 100 | 0 | 0 | 0 |  | 0 | 20 | 0 | 10 | 0 | 0 |  | 30 |  | 
CCc1nn(C)c(C(=O)NC(CO)c2ccc(Oc3ccccc3)cc2)c1Cl (stereo not drawn) | 15 | 100 | 100 | 30 | 100 | 0 | 50 | 0 |  | 0 | 70 | 40 | 100 | 100 | 20 | 0 | 60 | 40 | 0
CCc1cc(C(=O)NC(CO)c2ccc(Oc3ccccc3)cc2)n(C)n1 (stereo not drawn) | 20 | 100 | 95 | 0 | 100 | 0 | 70 |  | 0 | 30 | 30 | 0 | 30 | 0 | 45 |  | 90 |  | 

— ChEMBL document CHEMBL3046583, “Design, synthesis, and insecticidal activity of novel pyrazole derivatives containing α-hydroxymethyl-N-benzyl carboxamide, α-chloromethyl-N-benzyl carboxamide, and 4,5-dihydrooxazole moieties” (2012)
